Assay results gathered from unrelated publications.
SLC6A4: Sodium-dependent serotonin transporter (SLC6A4, Homo sapiens, UniProt P31645)
rep main protease: Replicase polyprotein 1ab, main protease (rep, Porcine epidemic diarrhea virus, UniProt P0C6Y4)
rep papain-like protease: Replicase polyprotein 1ab, papain-like protease (rep, Porcine epidemic diarrhea virus, UniProt P0C6Y4)

| Structure (SMILES) | target | assay | system | setting | endpoint | result |
| --- | --- | --- | --- | --- | --- | --- |
| O[C@@H]1[C@H](O)[C@@H]2C[C@@H]2[C@H]1n1cnc2c(NCCC3CC3)ncnc21 | SLC6A4 | ligand displacement, radioligand |  | 10 µM, cell membranes | inhibition | 14% |
| COc1cc(CNC(=O)CC(c2ccc(Cl)cc2)C(C)C)cc(Br)c1OC (stereo not shown) | rep main protease | enzyme activity, inhibitor, FRET |  | 10 µM | inhibition | 33% |
| Cc1cc(O)c(-c2ccc([C@@H](C)CN(C)C)cc2)c2c1[nH]c(=O)c1sccc12 | Calcium/calmodulin-dependent protein kinase type 1D (CAMK1D, Homo sapiens, UniProt Q8IU85) | cell-free assay, inhibitor |  | 0.1 µM, lysate | inhibition | -8.71% |
| CCCCC[C@H](O)/C=C/[C@H]1[C@H](O)CC(=O)[C@@H]1C/C=C\CCCC(=O)O | Prostaglandin E2 receptor EP1 subtype (PTGER1, Homo sapiens, UniProt P34995) | inositol phosphate, agonist, TR-FRET | AD293 | 1 h | Emax | 99.9% |
| CN1CCc2cccc3c2[C@H]1Cc1ccc(O)c(O)c1-3 | D(1A) dopamine receptor (DRD1, Homo sapiens, UniProt P21728) | cAMP, agonist |  |  | Emax | ~100% |
| COc1cc(-c2cc(C(C)=O)n3ccccc23)cc(OC)c1Cn1ccnc1 | Bromodomain adjacent to zinc finger domain protein 2B, bromodomain (BAZ2B, Homo sapiens, UniProt Q9UIF8) | thermal stability, DSF |  |  | ΔTm | 1.6 °C |
| CCN1/C(=C/C(C)=O)Sc2ccc(F)cc21 | SLC6A4 | ligand displacement, radioligand |  | 10 µM | inhibition | 2.03% |
| O=C(NCc1cc(O)c(O)c(Br)c1)c1ccc(Cl)nc1 | rep main protease | enzyme activity, inhibitor, FRET |  | 10 µM | inhibition | 6.11% |
| CCCCC(=O)Nc1ccc(-c2ccc3ncn(CCC)c(=O)c3c2)cn1 | Rhodopsin kinase GRK7 (GRK7, Homo sapiens, UniProt Q8WTQ7) | binding, competition with immobilised ligand |  | 0.5 µM | remaining binding | 93% |
| CCOC(=O)[C@@]12C[C@@H]1[C@@H](n1cnc3c(NCCCCCc4ccccc4)nc(I)nc31)[C@H](O)[C@@H]2O | SLC6A4 | ligand displacement, radioligand |  | 10 µM | inhibition | 48% |
| COc1cc(CNC(=O)c2ccc(OC(F)(F)F)cc2)cc(Br)c1OC | rep papain-like protease | enzyme activity, inhibitor, FRET |  | 10 µM | inhibition | 10.8% |
| CCOC(=O)[C@@]12C[C@@H]1[C@@H](n1cnc3c(NCCCCCc4ccccc4)nc(C#Cc4ccccc4)nc31)[C@H](O)[C@@H]2O | SLC6A4 | ligand displacement, radioligand |  | 10 µM, cell membranes | inhibition | 27% |
| O=C(NCc1cc(O)c(O)c(Br)c1)c1ccc2ccccc2c1 | rep papain-like protease | enzyme activity, inhibitor, FRET |  | 10 µM | inhibition | 19.4% |
| N#CC[C@@]12C[C@@H]1[C@@H](n1cnc3c(NC4CC4)nc(C#Cc4ccc(Cl)s4)nc31)[C@H](O)[C@@H]2O | SLC6A4 | ligand displacement, radioligand |  | 10 µM | inhibition | 15% |
| O=C(NCc1cc(O)c(O)c(Br)c1)c1ccncc1Cl | rep papain-like protease | enzyme activity, inhibitor, FRET |  | 10 µM | inhibition | 44.4% |
| CNC(=O)[C@@]12C[C@@H]1[C@@H](n1cnc3c(Nc4ccccc4)nc(C#Cc4ccc(Cl)s4)nc31)[C@H](O)[C@@H]2O | SLC6A4 | ligand displacement, radioligand |  | 10 µM | inhibition | 11% |
| COc1cc(CNC(=O)c2cc3ccccc3n2C)cc(Br)c1OC | rep papain-like protease | enzyme activity, inhibitor, FRET |  | 10 µM | inhibition | 13% |
| CCOC(=O)[C@@]12C[C@@H]1[C@@H](n1ccc3c(NCCCCc4ccccc4)nc(C#Cc4ccccc4)nc31)[C@H](O)[C@@H]2O | SLC6A4 | ligand displacement, radioligand |  | 10 µM | inhibition | 9% |
| C1=C/COCc2cc(ccc2OCCN2CCCC2)Nc2nccc(n2)-c2cccc(c2)COC/1 | Serine/threonine-protein kinase Nek2 (NEK2, Homo sapiens, UniProt P51955) | binding |  | 0.1 µM | remaining binding | 75% |
